Here are results for seven compounds from ChEMBL document CHEMBL1155222, “Synthesis and anticancer activity of N-bis(trifluoromethyl)alkyl-N'-thiazolyl and N-bis(trifluoromethyl)alkyl-N'-benzothiazolyl ureas” (2009).

Holding throughout (type): functional
One experiment relates to OVCAR-4. Kind of experiment: Anticancer activity against human OVCAR4 cells after 48 hrs by sulforhodamine B assay. The conditions noted are these: OVCAR-4, 48 h. Put shortly: (§1)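 NCI 60-cell-line screen. Cells grown in RPMI 1640 with 5% FBS and 2 mM L-glutamine, plated at 5000–40,000 cells/well, and preincubated 24 h at 37 °C under 5% CO2. Compounds were taken from DMSO stocks and tested at five final concentrations, 10^-4 to 10^-8 M, for 48 h. Cells were TCA-fixed, stained with 0.4% SRB, and read at 515 nm. GI50, TGI and LC50 were derived as log molar values.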
(In general: In SRB staining, fixed cells bind dye roughly in proportion to their protein.)

A further experiment concerns MDA-N. Kind of experiment: Anticancer activity against human MDA-N cells after 48 hrs by sulforhodamine B assay. Put shortly: as §1
Another experiment has as its system SF-268. Kind of experiment: Anticancer activity against human SF268 cells assessed as cell growth at 100 uM after 48 hrs by Alamar blue assay relative to control. The conditions noted are these: SF-268, 48 h, read-out: Activity. Put shortly: (§2)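 NCI one-dose pre-test on MCF7, NCI-H460 and SF-268. Cells were inoculated and preincubated, then exposed to a single 10^-4 M concentration for 48 h. End-point was alamar blue. Results are percent growth versus untreated control cells, with negative values indicating cell kill.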
A general note: Alamar Blue is a resazurin reagent that responds to reducing activity.

In the next experiment the test system is MCF7. Kind of experiment: Anticancer activity against human MCF7 cells assessed as cell growth at 100 uM after 48 hrs by Alamar blue assay relative to control. The following applies: MCF7, 48 h, read-out: Activity. Put shortly:
as §2

Another experiment has as its system ACHN. The experiment is described as follows: Anticancer activity against human ACHN cells after 48 hrs by sulforhodamine B assay. Put shortly:
as §1

The test system of another experiment is NCI-H226. Kind of experiment: Anticancer activity against human NCI-H226 cells after 48 hrs by sulforhodamine B assay. The conditions noted are these: NCI-H226, 48 h. Put shortly: as §1
The test system of another experiment is Malme-3M. The experiment is described as follows: Anticancer activity against human MALME-3M cells after 48 hrs by sulforhodamine B assay. Put shortly:
as §1

Another experiment relates to PC-3. The experiment is described as follows: Anticancer activity against human PC3 cells after 48 hrs by sulforhodamine B assay. The conditions noted are these: PC-3, 48 h. Put shortly:
as §1

A further experiment relates to DU-145. The experiment is described as follows: Anticancer activity against human DU145 cells after 48 hrs by sulforhodamine B assay. The conditions noted are these: DU-145, 48 h. Put shortly:
as §1

In another experiment the test system is RXF 393. Kind of experiment: Anticancer activity against human RXF393 cells after 48 hrs by sulforhodamine B assay. The following applies: RXF 393, 48 h. Put shortly: as §1
The next experiment has as its system SNB-75. Kind of experiment: Anticancer activity against human SNB75 cells after 48 hrs by sulforhodamine B assay. The following applies: SNB-75, 48 h. Put shortly:
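NCI 60-cell-line panel; cells grown in RPMI 1640 with 5% FBS and 2 mM L-glutamine, plated at 5000–40,000 cells/well and preincubated 24 h at 37 °C, 5% CO2. Compounds came from DMSO stocks diluted in medium with gentamicin and were tested at five final concentrations, 10^-4 to 10^-8 M, for 48 h. Cells were fixed with TCA, stained with SRB and read at 515 nm. GI50, TGI and LC50 were derived as log molar values.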

The next experiment concerns NCI-H522. The experiment is described as follows: Anticancer activity against human NCI-H522 cells after 48 hrs by sulforhodamine B assay. The following applies: NCI-H522, 48 h. Put shortly: as §1
In the next experiment the test system is A498. Kind of experiment: Anticancer activity against human A498 cells after 48 hrs by sulforhodamine B assay. The following applies: A498, 48 h. Put shortly:
as §1

Another experiment has as its system HL-60(TB). Kind of experiment: Anticancer activity against human HL-60(TB) cells after 48 hrs by sulforhodamine B assay. The conditions noted are these: HL-60, 48 h. Put shortly:
(§3)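 NCI 60-cell-line screen. Cells were grown in RPMI 1640 with 5% FBS and 2 mM L-glutamine, seeded at 5000–40,000 cells/well and preincubated 24 h at 37 °C, 5% CO2. Compounds in DMSO were diluted in medium with gentamicin and tested at five concentrations (10^-4 to 10^-8 M) for 48 h. Cells were then fixed with TCA, stained with SRB and read at 515 nm.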

In the next experiment the test system is NCI-H460. The experiment is described as follows: Anticancer activity against human NCI-H460 cells assessed as cell growth at 100 uM after 48 hrs by Alamar blue assay relative to control. The following applies: NCI-H460, 48 h, read-out: Activity. Put shortly:
as §2

Experiment [1] is described as follows: Anticancer activity against human RPMI8266 cells after 48 hrs by sulforhodamine B assay. Put shortly: as §1
Another experiment deals with HT-29. Kind of experiment: Anticancer activity against human HT-29 cells after 48 hrs by sulforhodamine B assay. The conditions noted are these: HT-29, 48 h. Put shortly:
as §1

For a further experiment, the system named is HCT-15. The experiment is described as follows: Anticancer activity against human HCT15 cells after 48 hrs by sulforhodamine B assay. The following applies: HCT-15, 48 h. Put shortly: as §1
The subject of another experiment is NCI-H23. Kind of experiment: Anticancer activity against human NCI-H23 cells after 48 hrs by sulforhodamine B assay. The following applies: NCI-H23, 48 h. Put shortly: as §3

Consider `CC(NC(=O)Nc1nc2ccccc2s1)(C(F)(F)F)C(F)(F)F`, for which the 50% growth inhibitory concentration (GI50) (in general, the concentration at which growth is held to half of that of the control) is 21.9 µM in the experiment on OVCAR-4; 97.7 µM in the experiment with MDA-N; 28.8 µM in the experiment on ACHN; 38.9 µM in the experiment with NCI-H226; 15.1 µM with Malme-3M; 34.7 µM in the experiment with PC-3. Further, the GI50 was 91.2 µM in the experiment with DU-145; 64.6 µM in the experiment on RXF 393; 7.59 µM in the experiment with SNB-75; 24.5 µM with NCI-H522; over 100 µM in the experiment with A498; 97.7 µM with HL-60(TB). The GI50 in experiment [1] was 38.9 µM; in the experiment on HT-29 it was 19.5 µM; with HCT-15 it was over 100 µM. The growth at 100 µM with SF-268 was determined as 28%; in the experiment with MCF7 it was 62%; in the experiment on NCI-H460 it was 43%.

Consider `O=C(Nc1nccs1)NC(C(F)(F)F)C(F)(F)F`, for which the GI50 in the experiment with OVCAR-4 is 39.8 µM; in the experiment on MDA-N it was over 100 µM; with ACHN it was 55 µM; with NCI-H226 it was 57.5 µM; in the experiment with Malme-3M, 29.5 µM; with PC-3 it was 38 µM. Further, the GI50 with DU-145 is 63.1 µM; with RXF 393 it was 77.6 µM; with SNB-75, 55 µM; in the experiment with NCI-H522 it was 23.4 µM; in the experiment on A498, 95.5 µM; with HL-60(TB), 72.4 µM. The GI50 with HT-29 was 91.2 µM; in the experiment with HCT-15, 66.1 µM. In addition, the growth at 100 µM worked out at 20% in the experiment on SF-268, 35% in the experiment on MCF7 and 22% in the experiment with NCI-H460.

In the case of `CNC(=O)Nc1ccccc1`, the GI50 in the experiment with OVCAR-4, in the experiment with MDA-N, in the experiment on ACHN, with NCI-H226, in the experiment on Malme-3M and with PC-3 was 100 µM throughout. The concentration for 50% growth inhibition (GI50) was 100 µM with DU-145; 100 µM in the experiment with RXF 393; 74.1 µM in the experiment with SNB-75; 100 µM in the experiment with NCI-H23; 100 µM with NCI-H522; 100 µM in the experiment on A498. In addition, the GI50 (in the experiment with HL-60(TB); in [1]; in the experiment with HT-29; with HCT-15) was 100 µM in each case.

As to `O=C(Nc1nc2ccccc2s1)NC(C(F)(F)F)C(F)(F)F`, the GI50 was 28.8 µM with OVCAR-4; 23.4 µM in the experiment with MDA-N; 28.2 µM in the experiment with ACHN; 25.7 µM in the experiment on NCI-H226; 20.4 µM in the experiment with Malme-3M; 25.1 µM with PC-3. In addition, the GI50 in the experiment on DU-145 is 30.2 µM; with RXF 393, 28.2 µM; in the experiment with SNB-75 it was 17 µM; with NCI-H522, 14.1 µM; in the experiment with A498, 20 µM; in the experiment on HL-60(TB), 26.3 µM. Further, the results for the GI50 (in [1]; in the experiment with HT-29; in the experiment with HCT-15) were 33.9 µM, 19.5 µM and 25.7 µM, respectively. In addition, the growth at 100 µM is -39% in the experiment on SF-268, -10% with MCF7 and -74% in the experiment with NCI-H460.

Take `O=c1[nH]cc(F)c(=O)[nH]1` [FLUOROURACIL]: the GI50 with OVCAR-4 is 4.47 µM; with ACHN, 0.295 µM; with NCI-H226, 55 µM; with Malme-3M it was 0.0513 µM; in the experiment on PC-3 it was 2.34 µM; in the experiment with DU-145, 0.363 µM. Further, the GI50 is 2.63 µM in the experiment with RXF 393; 79.4 µM with SNB-75; 0.331 µM with NCI-H23; 7.24 µM in the experiment with NCI-H522; 0.398 µM in the experiment with A498; 2.29 µM in the experiment on HL-60(TB). The GI50 with HT-29 is 0.178 µM; with HCT-15, 0.11 µM.

On to `CCC(NC(=O)Nc1nc2ccccc2s1)(C(F)(F)F)C(F)(F)F`, for which the GI50 in the experiment with OVCAR-4 is 18.6 µM; with MDA-N, 18.6 µM; with ACHN, 18.2 µM; in the experiment with NCI-H226, 15.8 µM; in the experiment with Malme-3M, 15.5 µM; in the experiment on PC-3, 18.2 µM. The GI50 was 18.6 µM in the experiment with DU-145; 17.4 µM in the experiment on RXF 393; 1.45 µM in the experiment on SNB-75; 17 µM with NCI-H522; 13.5 µM in the experiment on A498; 19.5 µM with HT-29. Besides, the GI50 in the experiment with HCT-15 was 17.8 µM. For the same compound, the growth at 100 µM in the experiment with SF-268 was -94%; in the experiment with MCF7 it was -79%; in the experiment with NCI-H460 it was -93%.

Consider `CCC(NC(=O)Nc1nccs1)(C(F)(F)F)C(F)(F)F`, for which the GI50 in the experiment on OVCAR-4 was 83.2 µM; in the experiment with MDA-N it was 60.3 µM; with ACHN, 61.7 µM; in the experiment with NCI-H226, 70.8 µM; with Malme-3M, 58.9 µM; with PC-3 it was 0.0794 µM. For the same compound, the 50% growth inhibitory concentration (GI50) is 69.2 µM in the experiment with DU-145; 83.2 µM with RXF 393; 19.5 µM with SNB-75; 38 µM in the experiment on NCI-H522; 46.8 µM in the experiment with A498; 41.7 µM with HT-29. The compound also gave a GI50 with HCT-15 of 53.7 µM. Further, the growth at 100 µM in the experiment on SF-268 amounted to 40%; in the experiment on MCF7, 20%; in the experiment with NCI-H460 it was 6%.
